Converted amounts (≈) assume the structure as drawn.
Key:
Proteus vulgaris = assay: In vitro antibacterial activity against Proteus vulgaris OX-19; type: functional
Procedure, shortened: (§1)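 MIC measured by 2-fold serial agar dilution. The growth medium is given as Mueller–Hinton agar in the text and as sensitivity test agar in the table footnote. Value reported in µg/mL.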

Escherichia coli [1] = assay: (§2) In vitro antibacterial activity against Escherichia coli NHJ JC-2; type: functional, escherichia colin; procedure, shortened: as §1
Staphylococcus aureus [2] = assay: In vitro antibacterial activity against Staphylococcus aureus FDA 209P JC-1; type: functional; procedure, shortened: as §1
Escherichia coli [3] = assay: In vitro antibacterial activity against Escherichia coli KC-14
[4] = tested on: Staphylococcus epidermidis; assay: In vitro antibacterial activity against Staphylococcus epidermidis IAM 1296; type: functional; procedure, shortened: as §1
Staphylococcus aureus [5] = assay: In vitro antibacterial activity against […] aureus IID 803 -; type: functional; procedure, shortened: as §1
Salmonella typhimurium = assay: In vitro antibacterial activity against Salmonella Typhimurium IID 971; type: functional, Salmonella enterica subsp. enterica serovar Typhimurium; details: Salmonella enterica; procedure, shortened: as §1
[6] = Acute toxicity on intravenous injection in mice; type: organism-based; details: mouse, in vivo
Procedure, shortened: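 ddY male mice (20–25 g, five per group) given compound by intravenous injection. Compound was dissolved in 1 N NaOH, then brought up in phosphoric acid–saline buffer (pH 7.2). LD50 was determined 7 days later by the Weil method.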

Serratia marcescens = assay: (§3) In vitro antibacterial activity against Serratia; type: functional; procedure, shortened: as §1
Pseudomonas aeruginosa = assay: In vitro antibacterial activity against Pseudomonas aeruginosa IFO 3445; type: functional; procedure, shortened: as §1
Klebsiella pneumoniae = assay: In vitro antibacterial activity against Klebsiella pneumoniae PCI-602; type: functional; procedure, shortened: as §1
Bacillus subtilis = assay: In vitro antibacterial activity against Bacillus subtilis ATCC 6633; type: functional; procedure, shortened: as §1
[7] = Acute toxicity on oral administration in mice; type: organism-based; details: mouse, in vivo
Procedure, shortened: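 ddY male mice (20–25 g, five per group) were dosed orally with a suspension in 0.5% sodium carboxymethylcellulose. LD50 was determined 7 days later by the Weil method.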

Escherichia coli [8] = assay: In vivo antibacterial activity against Escherichia coli KC-14 (po); type: functional
Procedure, shortened: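 Oral protection test in mice infected with E. coli KC-14. Compound suspended in 0.5% sodium CMC and given orally 1 h after infection. ED50 (mg/kg) calculated from cumulative mortality on day 7 after infection by the shortened Weil method, with 95% confidence limits.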

Escherichia coli [9] = assay: as §2; type: functional, escherichia colin; remark: listed apart in the source
Procedure, shortened: (§4)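 MIC by 2-fold agar dilution on sensitivity test agar (Mueller–Hinton agar per text), in µg/mL.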

Staphylococcus aureus [10] = assay: In vitro antibacterial activity against Staphylococcus aureus FDA […] JC-1; type: functional; procedure, shortened: as §4
[11] = Concentration of liberated compound in serum after 30 min at the dose of 50 mg/kg (po).; type: ADME, organism-based; set-up: dose 50 mg/kg; details: in vivo, 0.5 h
Procedure, shortened: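 ddY male mice (20–25 g, five per group) given 50 mg/kg orally as a suspension in 0.5% CMC and killed by bleeding at 30 min. Serum was separated by centrifugation (3000 rpm, 20 min, 4 °C) and deproteinized with 5% aqueous trichloroacetic acid. Liberated NFLX was quantified by reversed-phase (ODS) HPLC with UV detection. Values are mean ± SE.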

[12] = Concentration of liberated compound in serum after 240 min at the dose of 50 mg/kg (po).; type: functional, organism-based; set-up: dose 50 mg/kg
Procedure, shortened: (§5)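 ddY male mice (20–25 g, five per group) got 50 mg/kg orally as a 0.5% CMC suspension and were killed by bleeding at 30, 60, 120 or 240 min. Serum was taken after centrifugation at 3000 rpm, 20 min, 4 °C, and deproteinised with 5% aqueous trichloroacetic acid. The released parent quinolone was measured by HPLC with UV detection on an ODS column. Mean ± SE.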

[13] = Concentration of liberated compound in serum after 120 min at the dose of 50 mg/kg (po).; type: functional, organism-based; set-up: dose 50 mg/kg; procedure, shortened: as §5
Serratia = assay: as §3; type: functional; procedure, shortened: as §4
[14] = Concentration of liberated compound in serum after 60 min at the dose of 50 mg/kg (po).; type: functional, organism-based; set-up: dose 50 mg/kg; procedure, shortened: as §5

Row | SMILES | MIC (Proteus vulgaris) | MIC (Escherichia coli [3]) | MIC [4] | MIC (Staphylococcus aureus [5]) | MIC (Salmonella typhimurium) | LD50 [6] | MIC (Serratia marcescens) | MIC (Pseudomonas aeruginosa) | MIC (Klebsiella pneumoniae) | MIC (Bacillus subtilis) | LD50 [7] | ED50 (Escherichia coli [8]) | MIC (Escherichia coli [9]) | MIC (Staphylococcus aureus [10]) | MIC (Serratia) | further results
1 | CCn1cc(C(=O)O)c(=O)c2cc(F)c(N3CCN(O)CC3)cc21 | 0.05 µg/mL (≈ 0.149 µM) | 0.39 µg/mL (≈ 1.16 µM) | 6.25 µg/mL (≈ 18.6 µM) | 1.56 µg/mL (≈ 4.65 µM) | 0.1 µg/mL (≈ 0.298 µM) | > 500 mg/kg | 3.13 µg/mL (≈ 9.33 µM) | 12.5 µg/mL (≈ 37.3 µM) | 0.05 µg/mL (≈ 0.149 µM) | 0.2 µg/mL (≈ 0.596 µM) | > 4000 mg/kg |  |  |  |  | MIC (Escherichia coli [1]): 1.56 µg/mL (≈ 4.65 µM); MIC (Staphylococcus aureus [2]): 0.78 µg/mL (≈ 2.33 µM)
2 | O=C(O)c1cn(C2CC2)c2cc(N3CCN(O)CC3)c(F)cc2c1=O | 0.05 µg/mL (≈ 0.144 µM) | 0.025 µg/mL (≈ 0.072 µM) | 1.56 µg/mL (≈ 4.49 µM) | 0.78 µg/mL (≈ 2.25 µM) | 0.025 µg/mL (≈ 0.072 µM) |  | 0.78 µg/mL (≈ 2.25 µM) | 1.56 µg/mL (≈ 4.49 µM) | 0.025 µg/mL (≈ 0.072 µM) | 0.39 µg/mL (≈ 1.12 µM) | > 4000 mg/kg | 0.37 mg/kg | 0.1 µg/mL (≈ 0.288 µM) | 0.39 µg/mL (≈ 1.12 µM) |  | 
3 | CCn1cc(C(=O)O)c(=O)c2cc(F)c(N3CCNCC3)cc21 [NORFLOXACIN] | 0.1 µg/mL (≈ 0.313 µM) | 0.2 µg/mL (≈ 0.626 µM) | 3.13 µg/mL (≈ 9.8 µM) | 1.56 µg/mL (≈ 4.89 µM) | 0.05 µg/mL (≈ 0.157 µM) | 314 mg/kg |  | 1.56 µg/mL (≈ 4.89 µM) | 0.1 µg/mL (≈ 0.313 µM) | 0.39 µg/mL (≈ 1.22 µM) | > 4000 mg/kg |  | 0.2 µg/mL (≈ 0.626 µM) | 0.39 µg/mL (≈ 1.22 µM) | 0.39 µg/mL (≈ 1.22 µM) | Concentration [11]: 4140 ng/mL; Concentration [12]: 0.47 µg/mL; Concentration [13]: 1.09 µg/mL; Concentration [14]: 2.8 µg/mL
4 | O=C(O)c1cn(C2CC2)c2cc(N3CCNCC3)c(F)cc2c1=O [CIPROFLOXACIN] | 0.05 µg/mL (≈ 0.151 µM) | 0.0125 µg/mL (≈ 0.0377 µM) | 1.56 µg/mL (≈ 4.71 µM) | 0.78 µg/mL (≈ 2.35 µM) | 0.025 µg/mL (≈ 0.0754 µM) |  |  | 0.78 µg/mL (≈ 2.35 µM) | 0.025 µg/mL (≈ 0.0754 µM) | 0.39 µg/mL (≈ 1.18 µM) |  | 0.84 mg/kg |  | 0.39 µg/mL (≈ 1.18 µM) | 0.2 µg/mL (≈ 0.604 µM) | 
